Measured values reported in ChEMBL document CHEMBL1221214, “Cytosporone B is an agonist for nuclear orphan receptor Nur77” (Nat Chem Biol, 2008).
Values after ≈ are worked out from the molar mass of the structure shown. Active and inactive are the calls of the source. The calls are words filed in the database; no cut-off is given here.

Key:
[1] = target: Nuclear receptor subfamily 4 group A member 1 (Mus musculus) (UniProt P12813); experiment: Agonist activity at Nur77 in Nr4a1 deficient mouse C57BL/6 assessed as fructose-1,6-bisphosphatase mRNA at 50 mg/kg, ip by real-time PCR analysis; format: functional, organism-based; design: dose 50 mg/kg
[2] = system: BGC-823; experiment: Induction of Nur77 mediated apoptosis in human BGC823 cells transfected with si-Nur77 at 5 uM after 48 hrs by flow cytometry assay; format: functional; details: in the assay text read “5 ug/ml” for “5 uM”
Method in brief: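 BGC-823 gastric cancer cells, transfected or not with Nur77 siRNA or scrambled control siRNA, then exposed to 5 μg ml-1 for 48 h. Apoptotic cells were counted by flow cytometry.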

[3] = target: T1, Nuclear receptor subfamily 4immunitygroup A member 1 (Homo sapiens, UniProt P22736); experiment: Agonist activity at nuclear orphan receptor Nur77 expressed in human BGC823 cells co-transfected with fused GAL4-LBD assessed as transactivation after 12 hrs by luciferase reporter gene assay; format: functional, cell-based, BGC-823
[4] = target: T1, Nuclear receptor subfamily 4immunitygroup A member 1; experiment: Agonist activity at nuclear orphan receptor Nur77 in human BGC823 cells bearing beta-galactosidase expression vector assessed as transcriptional activation of retinoic acid receptor response element after 12 hrs by luciferase assay; format: functional, cell-based; details: BGC-823
[5] = target: Nuclear receptor subfamily 4 group A member 1 (Mus musculus) (UniProt P12813); experiment: Agonist activity at Nur77 in wild-type mouse assessed as transcriptional activation of luciferase reporter gene relative to control; format: functional
Method in brief: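 Nur77, NurRE-luciferase reporter and β-galactosidase combined with in vivo transfection reagent and injected into tail vein of wild-type or Nr4a1-/- C57BL/6 mice (n = 5/group); 5 h later DMSO (50 μl) or Csn-B 50 mg kg-1 ip; liver lysate luciferase read 24 h post-injection; means ± s.e.m.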

[6] = system: BGC-823; experiment: Induction of Nur77 mediated apoptosis in human BGC823 cells at 5 ug/ml after 48 hrs by flow cytometry assay
[7] = target: T1, Nuclear receptor subfamily 4immunitygroup A member 1; experiment: Agonist activity at nuclear orphan receptor Nur77 in human BGC823 cells bearing beta-galactosidase expression vector assessed as transcriptional activation of NurRE reporter gene after 12 hrs by luciferase assay; format: functional, cell-based; details: BGC-823
[8] = system: Saccharomyces cerevisiae; experiment: Antimicrobial activity against Saccharomyces cerevisiae; format: functional, organism-based
[9] = organism: Mus musculus; experiment: Reduction in blood glucose level in insulin treated mouse C57BL/6 within 30 mins; format: functional
Method in brief: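 C57BL/6 mice fasted 5 h with water, then injected intraperitoneally with insulin (0.5 U kg-1), alone or with compound at 50 mg kg-1. Tail-vein blood glucose was read by glucometer at 15–300 min after treatment. Means ± s.e.m.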

[10] = target: T1, Nuclear receptor subfamily 4immunitygroup A member 1; experiment: Binding affinity to nuclear orphan receptor Nur77 by sedimentation equilibrium assay
[11] = target: T1, Nuclear receptor subfamily 4immunitygroup A member 1; experiment: Binding affinity to nuclear orphan receptor Nur77-DNA binding domain at 5 uM by fluorescence quenching analysis
[12] = target: Nuclear receptor subfamily 4 group A member 2 (Homo sapiens) (UniProt P43354); experiment: Agonist activity at nuclear orphan receptor Nurr1 expressed in human BGC823 cells co-transfected with fused GAL4-Nurr1(LBD) assessed as transactivation after 12 hrs by transactivation assay; format: functional, cell-based; details: BGC-823
[13] = system: NIH3T3; experiment: Antiproliferative activity against mouse NIH/3T3 cells assessed as number of viable cells after 72 hrs by MTT assay; format: functional, cell-based
[14] = target: Nuclear receptor subfamily 4 group A member 1 (Mus musculus) (UniProt P12813); experiment: Agonist activity at Nur77 in Nr4a1 deficient mouse C57BL/6 assessed as glucose-6-phosphatase mRNA at 50 mg/kg, ip by real-time PCR analysis; format: functional, organism-based; design: dose 50 mg/kg
[15] = target: T1, Nuclear receptor subfamily 4immunitygroup A member 1; experiment: Induction of Nur77-SRC3 interaction in HEK293T cells by GST-pull-down assay; format: cell-based; details: HEK-293T
Method in brief: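 293T cells transfected with Flag-SRC-1, -2 or -3 and treated at 10⁻⁶ M for 3 h. Lysates were incubated with GST-Nur77 or GST alone, and bound SRC was detected by pull-down against input levels.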

[16] = system: BGC-823; experiment: Induction of Nur77 mediated apoptosis in human BGC823 cells assessed as cytochrome C release from mitochondria at 5 uM after 24 hrs by Western blotting analysis; format: functional, cell-based
[17] = target: Nuclear receptor subfamily 4 group A member 1 (Mus musculus) (UniProt P12813); experiment: Agonist activity at Nur77 in wild-type mouse C57BL/6 assessed as pyruvate kinase mRNA at 50 mg/kg, ip after 300 mins by real-time PCR analysis; format: functional, organism-based; design: dose 50 mg/kg
[18] = target: Nuclear receptor subfamily 4 group A member 1 (Mus musculus) (UniProt P12813); experiment: Agonist activity at Nur77 in wild-type mouse C57BL/6 assessed as hexokinase gene at 50 mg/kg, ip within 30 to 300 mins by real-time PCR analysis; format: functional, organism-based; design: dose 50 mg/kg
[19] = system: SW-620; experiment: Antiproliferative activity against human SW620 cells assessed as number of viable cells after 72 hrs by MTT assay; format: functional
Method in brief: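 BGC-823 gastric and SW620 colon cancer cells incubated 72 h with various Csn-B concentrations; viable cells counted by MTT assay.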

[20] = target: T1, Nuclear receptor subfamily 4immunitygroup A member 1; experiment: Agonist activity at nuclear orphan receptor Nur77 in human BGC823 cells bearing beta-galactosidase expression vector assessed as transcriptional activation of estrogen receptor reporter gene after 12 hrs by luciferase assay; format: functional, cell-based; details: BGC-823
[21] = target: Nuclear receptor subfamily 4 group A member 3 (Homo sapiens) (UniProt Q92570); experiment: Agonist activity at nuclear orphan receptor NOR1 expressed in human BGC823 cells co-transfected with fused GAL4-NOR1(LBD) assessed as transactivation after 12 hrs by transactivation assay; format: functional, cell-based; details: BGC-823
[22] = target: T1, Nuclear receptor subfamily 4immunitygroup A member 1; experiment: Agonist activity at nuclear orphan receptor Nur77 expressed in human BGC823 cells co-transfected with pLuc-2900 containing Nr4a1 promoter assessed as transcriptional activity; format: functional, cell-based; details: BGC-823
[23] = system: BGC-823; experiment: Antitumor activity against human BGC823 cells expressing si-Nur77 xenografted in athymic nude mouse BALB/c assessed as apoptotic cells by TUNEL assay; format: functional
Method in brief: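 Tumors from the subcutaneous BGC-823 xenograft nude mice (wild-type, si-Nur77 or si-Ctrl cells; Csn-B 13 mg kg-1 ip twice weekly or DMSO for 4 weeks) were sectioned and apoptotic cells detected by TUNEL assay.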

[24] = target: T1, Nuclear receptor subfamily 4immunitygroup A member 1; experiment: Binding affinity to NuR77-LBD receptor expressed in human BGC823 cells; format: cell-based, BGC-823
[25] = target: Nuclear receptor subfamily 4 group A member 1 (Mus musculus) (UniProt P12813); experiment: Agonist activity at Nur77 in Nr4a1 deficient mouse transfected withGAL4-Y453A assessed as transcriptional activation of luciferase reporter gene; format: functional
Method in brief: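 Nr4a1-/- mice (n = 5/group) given tail-vein GAL4-Nur77 or GAL4-Y453A with GAL4-luciferase reporter and β-galactosidase in in vivo transfection reagent; 5 h later DMSO or Csn-B 50 mg kg-1 ip; liver luciferase measured at 24 h.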

[26] = Antiproliferative activity against human H1299 cells assessed as number of viable cells after 72 hrs by MTT assay; format: functional, NCI-H1299
[27] = system: BGC-823; experiment: Induction of Nur77 mediated apoptosis in human BGC823 cells assessed as cytochrome C release […] at 5 uM after 24 hrs by Western blotting analysis; format: functional, cell-based
[28] = target: Nuclear receptor subfamily 4 group A member 1 (Mus musculus) (UniProt P12813); experiment: Agonist activity at Nur77 in insulin treated mouse C57BL/6 assessed as glucose-6-phosphatase mRNA after 60 mins by real-time PCR relative to control; format: functional
[29] = target: Nuclear receptor subfamily 4 group A member 1 (Mus musculus) (UniProt P12813); experiment: Agonist activity at Nur77 in wild-type mouse C57BL/6 assessed as pyruvate kinase mRNA at 50 mg/kg, ip within 30 mins by real-time PCR analysis; format: functional, organism-based; design: dose 50 mg/kg
[30] = system: L02; experiment: Antiproliferative activity against human HL7702 cells assessed as number of viable cells after 72 hrs by MTT assay; format: functional, cell-based

T1 sequence (P22736 whole entry, the tested form may be a part): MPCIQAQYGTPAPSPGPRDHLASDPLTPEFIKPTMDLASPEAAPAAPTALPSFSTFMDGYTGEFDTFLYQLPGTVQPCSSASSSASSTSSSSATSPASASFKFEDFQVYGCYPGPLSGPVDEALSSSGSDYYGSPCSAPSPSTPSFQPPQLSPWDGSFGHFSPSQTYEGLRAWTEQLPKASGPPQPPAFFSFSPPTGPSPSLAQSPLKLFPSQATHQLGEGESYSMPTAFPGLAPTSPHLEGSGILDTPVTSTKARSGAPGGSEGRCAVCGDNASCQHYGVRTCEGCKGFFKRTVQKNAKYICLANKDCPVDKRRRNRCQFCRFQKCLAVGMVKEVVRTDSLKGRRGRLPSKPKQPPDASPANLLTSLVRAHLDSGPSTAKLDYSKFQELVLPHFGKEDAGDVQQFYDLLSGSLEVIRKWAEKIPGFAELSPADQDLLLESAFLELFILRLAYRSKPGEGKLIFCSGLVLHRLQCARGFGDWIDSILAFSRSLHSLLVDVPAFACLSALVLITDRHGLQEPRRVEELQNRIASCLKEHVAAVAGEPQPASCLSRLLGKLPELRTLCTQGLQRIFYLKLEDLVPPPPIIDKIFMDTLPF
Sequence of Nuclear receptor subfamily 4 group A member 1 (Mus musculus) (P12813 whole entry, the tested form may be a part): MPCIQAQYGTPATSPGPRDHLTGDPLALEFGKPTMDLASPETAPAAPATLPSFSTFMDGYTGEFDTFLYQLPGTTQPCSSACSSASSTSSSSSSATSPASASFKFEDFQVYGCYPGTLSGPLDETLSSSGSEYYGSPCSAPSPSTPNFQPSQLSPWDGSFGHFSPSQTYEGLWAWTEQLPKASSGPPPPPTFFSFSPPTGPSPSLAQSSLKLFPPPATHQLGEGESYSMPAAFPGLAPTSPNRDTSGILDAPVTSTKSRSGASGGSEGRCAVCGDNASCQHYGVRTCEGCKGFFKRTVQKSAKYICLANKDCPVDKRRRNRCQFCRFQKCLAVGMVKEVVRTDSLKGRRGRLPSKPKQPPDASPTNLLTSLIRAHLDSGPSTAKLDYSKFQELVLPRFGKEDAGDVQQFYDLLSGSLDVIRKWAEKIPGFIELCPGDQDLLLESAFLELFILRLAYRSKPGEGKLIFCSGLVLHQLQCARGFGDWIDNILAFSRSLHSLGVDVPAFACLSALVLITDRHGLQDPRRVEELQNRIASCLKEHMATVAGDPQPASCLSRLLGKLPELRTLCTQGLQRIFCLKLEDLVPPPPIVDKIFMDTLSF
Sequence of Nuclear receptor subfamily 4 group A member 2 (Homo sapiens) (P43354 whole entry, the tested form may be a part): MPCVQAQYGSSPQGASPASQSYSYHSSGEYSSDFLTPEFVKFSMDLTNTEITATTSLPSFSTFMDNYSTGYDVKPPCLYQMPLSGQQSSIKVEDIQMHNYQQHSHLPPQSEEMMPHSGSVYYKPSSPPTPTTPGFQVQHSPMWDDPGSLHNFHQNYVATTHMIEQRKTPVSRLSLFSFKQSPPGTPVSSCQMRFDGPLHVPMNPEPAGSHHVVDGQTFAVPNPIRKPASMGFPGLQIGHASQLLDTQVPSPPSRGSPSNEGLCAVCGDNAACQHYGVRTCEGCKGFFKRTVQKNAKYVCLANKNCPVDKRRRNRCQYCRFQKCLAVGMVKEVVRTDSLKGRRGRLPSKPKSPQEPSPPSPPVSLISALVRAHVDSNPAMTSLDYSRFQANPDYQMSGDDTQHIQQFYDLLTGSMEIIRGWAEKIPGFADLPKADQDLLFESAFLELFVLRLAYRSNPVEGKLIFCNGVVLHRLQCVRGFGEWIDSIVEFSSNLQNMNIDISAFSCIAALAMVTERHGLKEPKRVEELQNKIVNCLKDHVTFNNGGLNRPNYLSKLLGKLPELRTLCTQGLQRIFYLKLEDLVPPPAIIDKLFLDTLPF
Sequence of Nuclear receptor subfamily 4 group A member 3 (Homo sapiens) (Q92570 whole entry, the tested form may be a part): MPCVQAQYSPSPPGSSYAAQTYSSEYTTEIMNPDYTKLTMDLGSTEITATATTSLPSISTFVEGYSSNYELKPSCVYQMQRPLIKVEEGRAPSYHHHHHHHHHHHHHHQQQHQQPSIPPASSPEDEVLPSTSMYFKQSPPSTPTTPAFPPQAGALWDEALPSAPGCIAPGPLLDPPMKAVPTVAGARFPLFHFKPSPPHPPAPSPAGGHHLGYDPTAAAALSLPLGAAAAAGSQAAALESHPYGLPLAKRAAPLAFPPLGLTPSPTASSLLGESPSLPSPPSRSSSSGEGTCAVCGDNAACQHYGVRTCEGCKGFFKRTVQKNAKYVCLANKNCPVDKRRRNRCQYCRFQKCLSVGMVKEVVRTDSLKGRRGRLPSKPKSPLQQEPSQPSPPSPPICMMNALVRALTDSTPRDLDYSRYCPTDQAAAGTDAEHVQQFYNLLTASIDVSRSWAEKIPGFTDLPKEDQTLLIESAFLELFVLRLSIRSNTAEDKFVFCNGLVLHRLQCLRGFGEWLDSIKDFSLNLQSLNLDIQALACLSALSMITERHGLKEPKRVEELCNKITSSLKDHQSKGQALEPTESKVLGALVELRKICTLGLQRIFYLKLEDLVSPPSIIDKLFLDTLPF

CCCCCCCC(=O)c1c(O)cc(O)cc1CC(=O)OCC [CYTOSPORONE B]
Activity [1]: inactive | Activity [2]: 20.1% | EC50 [3]: 0.115 nM | Activity [4]: inactive | fold change (FC) [5]: 5 | Activity [6]: 63.5% | Activity [7]: Active | IC50 [8]: 1.56 µg/mL (≈ 4.84 µM) | fold change (FC) [9]: 3 | Activity [10]: Active | Activity [11]: inactive | Activity [12]: inactive | inhibition [13]: Active | Activity [14]: inactive | Activity [15]: inactive | Activity [16]: Active | Activity [17]: inactive | Activity [18]: inactive | inhibition (INH) [19]: >70% | Activity [20]: inactive | Activity [21]: inactive | Activity [22]: Active | Activity [23]: Active | Kd [24]: 1510 nM | Activity [25]: inactive | inhibition (INH) [26]: >=40% | Activity [27]: Active | fold change (FC) [28]: 6.23 | Activity [29]: inactive | inhibition [30]: Active
